Data reported in ChEMBL document CHEMBL1126563, “The inophyllums, novel inhibitors of HIV-1 reverse transcriptase isolated from the Malaysian tree, Calophyllum inophyllum Linn” (J Med Chem, 1993).

Legend:
MOLT-4 = assay: Tested for cytotoxicity in Molt-4 cells by XTT assay; assay type: functional, cell-based; conditions: Homo sapiens
How it was run: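 Molt-4 cells plated at 3×10^4 cells/well with compound; on day 7 XTT conversion to formazan measured, with trypan blue microscopic examination also used; IC50 derived.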

[1] = target: Human immunodeficiency virus type 1 reverse transcriptase (Human immunodeficiency virus 1, UniProt Q72547); assay: Inhibitory concentration against HIV-1 reverse transcriptase in scintillation proximity assay
How it was run: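 Recombinant purified HIV-1 RT (2 nM) with 39 nM 50-mer RNA template annealed to biotinylated 17-mer DNA primer; 75 nM dATP, dCTP, dGTP and [3H]TTP. Buffer 50 mM Tris-HCl pH 8.0, 80 mM KCl, 10 mM MgCl2, 10 mM DTT, 0.012% CHAPS. Enzyme, template-primer and inhibitor (90 μM–0.01 nM) preincubated 15 min at 37 °C; reaction 10 min at 37 °C, EDTA stop, streptavidin scintillant beads, scintillation counting.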

[2] = test system: Human immunodeficiency virus 1; assay: Anti-HIV activity against HIV-1 in Molt-4 cells using 7-day infective assay; assay type: functional, organism-based; conditions: Human immunodeficiency virus 1, MOLT-4, 168 h
How it was run: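 Molt-4 cells (3×10^4) infected with 50 tissue culture infectious doses of HIV-1; compound added day 0, cultures refed days 1 and 4 with medium containing compound at initial concentration. On day 7 cells spun down and supernatant RT quantified by microassay; IC50 from RT quantitation.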

[3] = Selectivity index is the ratio of cytotoxicity in Molt-4 cells and anti-HIV- IC50; assay type: functional
How it was run: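 Selectivity index = cytotoxicity IC50 (XTT, Molt-4, day 7) divided by anti-HIV IC50 (RT quantitation in supernatant 7 days after HIV-1 infection of Molt-4 cells).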

[4] = target: Human immunodeficiency virus type 1 reverse transcriptase (Human immunodeficiency virus 1, UniProt Q72547, Y181L); assay: Inhibitory concentration against HIV-1 reverse transcriptase mutant (Tyr-181 to Leu)
How it was run: (§1)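 Scintillation proximity assay for RNA-dependent DNA polymerase activity of recombinant purified RT. The template is a 50-mer RNA annealed at its 5'-end to a biotinylated 17-mer DNA primer. Buffer is 50 mM Tris-HCl pH 8.0 with 80 mM KCl, 10 mM MgCl2, 10 mM DTT and 0.012% CHAPS. Final levels are 2 nM RT, 39 nM template-primer, 75 nM each dATP/dCTP/dGTP/[3H]TTP, and inhibitor serially diluted over 90 μM–0.01 nM. RT, template-primer and inhibitor are preincubated 15 min at 37 °C. The reaction runs 10 min at 37 °C and is stopped with EDTA. Incorporated label is captured on streptavidin scintillant beads and counted to give IC50.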

[5] = target: Human immunodeficiency virus type 1 reverse transcriptase (Human immunodeficiency virus 1, UniProt Q72547, Y181C); assay: Inhibitory concentration against HIV-1 reverse transcriptase mutant (Tyr-181 to Cys); how it was run: as §1

Row | IC50 [1] [µM] | Structure (SMILES) | IC50 (MOLT-4) [µM] | also measured
1 | > 100 | C[C@H]1Oc2c3c(c(/C(=C\C(=O)O)c4ccccc4)c(O)c2C(=O)[C@@H]1C)OC(C)(C)C=C3 | – | –
2 | > 100 | CC(=O)O[C@H]1c2c(c3c(c4c(-c5ccccc5)cc(=O)oc24)OC(C)(C)C=C3)O[C@H](C)[C@H]1C | – | –
3 | 0.72 | CC(=O)O[C@@H]1c2c(c3c(c4c(-c5ccccc5)cc(=O)oc24)OC(C)(C)C=C3)O[C@H](C)[C@H]1C | – | –
4 | > 100 | C[C@@H]1C(=O)c2c(O)c(/C(=C\C(=O)O)c3ccccc3)c3c(c2O[C@@H]1C)C=CC(C)(C)O3 | – | –
5 | 9 | CC1=Cc2c(c3c(c4c(-c5ccccc5)cc(=O)oc24)OC(C)(C)C=C3)O[C@@H]1C | – | –
6 | 0.7 | CC(C)=CCN1Cc2cc(Cl)cc3[nH]c(=S)n(c23)C[C@@H]1C | 19 | IC50 [2]: 0.19 µM; Selectivity index [3]: 100
7 | 46 | C[C@@H]1[C@H](C(=O)c2ccc(Br)cc2)c2c(c3c(c4c(-c5ccccc5)cc(=O)oc24)OC(C)(C)C=C3)O[C@@H]1C | – | –
8 | 10 | C[C@H]1Oc2c3c(c4c(-c5ccccc5)cc(=O)oc4c2C(=O)[C@@H]1C)OC(C)(C)C=C3 | 18 | –
9 | 100 | C[C@@H]1C(=O)c2c(c3c(c4c(-c5ccccc5)cc(=O)oc24)OC(C)(C)C=C3)O[C@@H]1C | 6.2 | –
10 | > 100 | CC1[C@H](O)c2c(c3c(c4c(-c5ccccc5)cc(=O)oc24)O[C@@H]2[C@H]3C2(C)C)O[C@@H]1C (single isomer, unassigned) | – | –
11 | 70 | CC1[C@H](O)c2c(c3c(c4c(-c5ccccc5)cc(=O)oc24)O[C@H]2[C@@H]3C2(C)C)O[C@@H]1C (single isomer, unassigned) | – | –

Row | Structure (SMILES) | IC50 [1] [µM] | IC50 (MOLT-4) [µM] | also measured
12 | C[C@@H]1[C@H](O)c2c(c3c(c4c(-c5ccccc5)cc(=O)oc24)OC(C)(C)C=C3)O[C@@H]1C | 30 | 33 | –
13 | C[C@H]1[C@H](O)c2c(c3c(c4c(-c5ccccc5)cc(=O)oc24)OC(C)(C)C=C3)O[C@@H]1C | 0.038 | 55 | IC50 [4]: 0.41 µM; IC50 [5]: 0.16 µM; IC50 [2]: 1.4 µM; Selectivity index [3]: 39
14 | C[C@H]1[C@@H](C)Oc2c3c(c4c(-c5ccccc5)cc(=O)oc4c2[C@@H]1O)OC(C)(C)C=C3 | 11 | 15 | –
15 | C[C@@H]1[C@@H](C)Oc2c3c(c4c(-c5ccccc5)cc(=O)oc4c2[C@@H]1O)OC(C)(C)C=C3 | 0.13 | 25 | IC50 [2]: 1.6 µM; Selectivity index [3]: 16
